Assay outcomes (PubChem)
Mot1-301 SUMO: blocks SUMOylation pathway, rescuing yeast Mot1-301 growth; S. cerevisiae Mot1-301 growth rescue, ATP luminescence, 38.5C; percent above DMSO median, 100 means doubled; growth rescue, % at 18.8 µM; hit rate 1% among 320,000;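 active = every valid replicate shows activation above 250% relative to neutral control wells; inactive = the rest, any valid replicate at or below 250%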;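 also: OY570 slx delta 5 strain wells were the positive control but not used for scaling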
Cl transport mod: modulates chloride dependent transport by human KCC2; KCC2 cells, thallium flux FluoZin-2 fluorescence; hit rate 2.2% among 190,000; AID 1456; B-score of Tl+ flux slope (higher = more flux/activation; lower = inhibition) at 10 µM; Q9H2X9;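 active = thallium flux slope and its plate-corrected score both differing from the plate sample mean at a set confidence after two filtering rounds, in either direction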;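 also: slope of fluorescence scaled to starting intensity during 10 to 20 s after thallium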
Target sequence (Q9H2X9 whole entry, looked up): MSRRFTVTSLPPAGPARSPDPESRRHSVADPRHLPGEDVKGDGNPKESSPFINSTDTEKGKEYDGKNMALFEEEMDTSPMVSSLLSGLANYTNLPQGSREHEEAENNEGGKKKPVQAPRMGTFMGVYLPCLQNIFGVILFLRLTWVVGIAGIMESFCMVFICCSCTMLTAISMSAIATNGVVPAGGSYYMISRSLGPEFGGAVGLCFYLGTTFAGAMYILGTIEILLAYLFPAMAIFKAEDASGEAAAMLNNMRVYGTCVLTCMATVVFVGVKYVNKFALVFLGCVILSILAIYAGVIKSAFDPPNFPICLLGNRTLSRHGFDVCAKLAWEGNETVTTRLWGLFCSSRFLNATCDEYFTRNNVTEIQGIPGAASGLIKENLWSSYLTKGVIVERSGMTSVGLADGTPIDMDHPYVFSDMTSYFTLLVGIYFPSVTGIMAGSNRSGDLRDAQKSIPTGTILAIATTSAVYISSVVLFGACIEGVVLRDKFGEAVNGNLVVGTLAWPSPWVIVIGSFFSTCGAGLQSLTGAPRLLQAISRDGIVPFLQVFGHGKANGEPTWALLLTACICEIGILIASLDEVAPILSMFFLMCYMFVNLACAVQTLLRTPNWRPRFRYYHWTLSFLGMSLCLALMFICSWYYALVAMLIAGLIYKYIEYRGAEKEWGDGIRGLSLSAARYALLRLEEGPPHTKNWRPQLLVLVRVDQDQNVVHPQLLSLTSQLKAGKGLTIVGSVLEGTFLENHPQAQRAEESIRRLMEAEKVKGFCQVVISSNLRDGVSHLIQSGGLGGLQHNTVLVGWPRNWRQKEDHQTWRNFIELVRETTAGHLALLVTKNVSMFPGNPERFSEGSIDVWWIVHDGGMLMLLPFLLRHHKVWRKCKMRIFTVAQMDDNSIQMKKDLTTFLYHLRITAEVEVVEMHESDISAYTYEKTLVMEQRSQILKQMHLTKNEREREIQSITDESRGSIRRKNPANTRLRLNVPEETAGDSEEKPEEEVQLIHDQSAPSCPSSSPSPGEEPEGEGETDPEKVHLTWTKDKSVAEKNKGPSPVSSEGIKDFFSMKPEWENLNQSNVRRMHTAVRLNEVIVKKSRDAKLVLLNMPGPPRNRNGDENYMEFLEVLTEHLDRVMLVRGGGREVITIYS
hERG protect: compounds protecting human hERG from proarrhythmic drug block; Q12809; CHO-hERG, FluxOR thallium flux, dofetilide IC70 present; activation (rescue from dofetilide block), less the hit threshold, % at 10 µM; hit rate 0.51% among 310,000;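 active = activation above the mean of controls blocked by dofetilide plus 5 SD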;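 also: thallium influx through hERG after potassium depolarization seen as dye fluorescence rise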
KCNQ1 block: blocks the human KCNQ1 potassium channel | B-score at 10 µM | P51787 | hit rate 1.3% among 310,000 | CHO-K1 KCNQ1, FluxOR thallium flux fluorescence; stronger effect = higher value;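 active = compounds whose thallium flux B-score, printed positive for inhibition, exceeds three library SD while starting fluorescence stays within three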;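 also: channel opened by potassium depolarization with thallium stimulus after 20 min compound exposure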
KCNQ1 pot: potentiates or activates the human KCNQ1 potassium channel. CHO-K1 KCNQ1, thallium flux FluxOR fluorescence; stronger effect = higher value. B-score at 10 µM. hit rate 0.35% among 310,000. AID 2648;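 active = fluorescence ratio B-score, a plate-corrected score, at least three library SD, with initial intensity B-score within 5 SD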
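System: Stable KCNQ1 CHO-K1 line | Incubation: 90 min dye loading and 20 min compound exposure, both at room temperature | Measure: Ratio B score | Medium: Assay buffer for compound exposure, DMSO matched across wells | Compound dosing: Single-concentration screen | Probe or stimulus: K+/Tl+ depolarizing stimulus | Measured by: Kinetic FluxOR fluorescence, 10 s baseline plus 110 s post-stimulus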
AI-2 QS mod: modulates the Vibrio harveyi AI-2 quorum sensing system; AID 2094; hit rate 0.4% among 300,000; activity change, % at 7.5 µM; Vibrio harveyi JMH597 AI-2 luminescence/OD600 ratio, 9 h; stronger effect = lower value; strain lacks LuxN and CqsS sensors; 0 = neutral-control median; in the data active = activity change below about -75%, passing the limit was not always enough;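 also: luminescence divided by OD600 gain over 9 h not by final OD600 alone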
* marks the source's active call; other numbers are inactive results; i = inactive; . = no result given. In the library only some 4.2% were active in any assay of this set; here they are far more common.

SMILES | Mot1-301 SUMO | Cl transport mod | hERG protect | KCNQ1 block | KCNQ1 pot | AI-2 QS mod
CCOC(=O)N1CCN(C(=O)CN(C)S(=O)(=O)c2ccc(OCC)cc2)CC1 | -5 | . | -1 | i | i | 23
O=[N+]([O-])c1cccc(/C=N\N2CCN(Cc3ccccc3Cl)CC2)c1 | 266 | 0.42 | -1 | 6* | i | 21
Cn1ncc2c(O/N=C(\N)c3ccc(C(C)(C)C)cc3)ncnc21 | -16 | -1.3 | -4 | i | 10* | 13
O=C1/C(=C/c2ccc(N3CCOCC3)o2)SC(=Nc2ccccc2)N1CCc1c[nH]c2ccccc12 | 34 | -1.6 | -29 | 7* | i | 24
Cc1cc(C)cc(N(CC(=O)NC2CCCCC2)C(=O)CCCC(=O)Nc2ccccn2)c1 | -4 | . | -6 | i | i | 3
Cc1ccc(C(NC(=O)C2CCCCC2)c2c(O)ccc3ccccc23)cc1 (configuration not stated) | 0 | 0.15 | -16 | 9* | i | 12
O=C(CSc1nc2ccccc2[nH]1)NCc1ccco1 | 1 | 0.16 | -2 | i | i | 23
CSCc1c(C(=O)NCCc2ccccn2)oc2ccccc12 | -10 | . | -12 | i | i | 18
CSC(=S)N/N=C(\C)c1ccccc1 | . | 143* | 20* | i | 45* | -14
COC(=O)c1ccccc1NC(=O)c1cnn2cccnc12 | 90 | -0.5 | -6 | i | i | 30
CCOc1ccc(NC(=O)c2ccc(Cl)c(NC(=O)c3ccco3)c2)cc1 | 9 | . | -9 | i | i | 10
CCCn1c(=S)[nH]c2sc3c(c2c1=O)CCCC3 | -5 | . | 48* | i | 43* | -2
Cc1ccc(Oc2c(C(N)=O)cc([N+](=O)[O-])cc2[N+](=O)[O-])cc1 | 5 | 1.1 | -15 | 6* | i | 11
S=c1[nH]nc(-c2cccc(Cl)c2)n1/N=C/c1ccc(-c2ccccc2Br)o1 | 121 | 0.67 | -7 | i | i | 17
Brc1ccc(-c2noc(COc3ccc4ccccc4c3)n2)o1 | 14 | 0.17 | -12 | i | i | 9
O=C(NCC(c1cccnc1)N1CCN(c2ccccc2F)CC1)c1cccc(Cl)c1 (configuration not stated) | 88 | . | -3 | i | i | 17
CC1CCN(C(=O)c2cc(-c3ccc(Cl)c(Cl)c3)on2)CC1 | 2 | -1.4 | -5 | i | i | -80*
Cc1ccc(NC(=S)N/N=C/c2ccc(Cl)c([N+](=O)[O-])c2)cc1 | -1 | -0.19 | -7 | i | i | 11
CCOC(=O)/C(C#N)=C/C1=C(N2CCOCC2)CC(C)(C)OC1 | -27 | -1.3 | -13 | i | i | 15
COc1cccc(NC(=S)NCCC(c2ccccc2)c2ccccc2)c1 | -24 | 0.63 | -10 | 10* | i | 35
CCOC(=O)C1(Cc2ccccc2)CCCN(C(=O)c2ccc(-n3ccnc3)cc2)C1 (configuration not stated) | 1 | . | -13 | i | i | 5
Cc1cc(C)cc(OCC(=O)NNC(=O)c2cc(C)[nH]n2)c1 | -10 | 0.85 | -3 | i | i | 28
Cc1cc(Cl)ccc1NC(=S)NCc1ccc(Cl)cc1 | 27 | 0.71 | -7 | i | i | -2
NC1CCN(c2c(F)cc3c(=O)c(C(=O)O)cn(C4CC4)c3c2Cl)C1 (configuration not stated) | 14 | -0.21 | -10 | i | i | -88*
Cc1onc(-c2c(Cl)cccc2Cl)c1COC(=O)c1ccc(Cl)cc1 | 14 | 0.52 | -10 | i | i | 14
SMILES | Mot1-301 SUMO | Cl transport mod | hERG protect | KCNQ1 block | KCNQ1 pot | AI-2 QS mod
Cc1ccc([C@@H]2CC=C(C(=O)O)[C@H](c3cccc(Cl)c3)N2S(=O)(=O)c2ccccc2C)cc1 | 295* | . | . | . | . | .
CC(O)Cc1cn([C@@H](CCCCN)C(=O)N2CCNCC2)nn1 (some centres not stated) | 2 | 0.3 | -7 | i | 19* | 21
CCCCC(=O)N/N=C/c1ccc(Sc2cccc3cccnc23)o1 | -14 | -0.28 | -10 | i | i | 17
COc1ccc(OC)c(NC(=O)NCCc2c[nH]c3ccccc23)c1 | 7 | . | -6 | i | i | 0
O=Nc1c(O)n(Cc2ccc(Cl)cc2)c2ccccc12 | 22 | -1.6 | -7 | i | i | 12
Cc1cccc(CN2CCN(C(=O)CN(C)C(C)C(=O)Nc3ccc(C(N)=O)cc3)CC2)c1 (configuration not stated) | -5 | . | . | . | . | .
Cc1cc(C)cc(N2CC(C(=O)Nc3cc(C)on3)CC2=O)c1 (configuration not stated) | 341* | . | -9 | i | i | .
CCOC(=O)c1sc2nc(CN3CCN(c4cccc(C(F)(F)F)c4)CC3)[nH]c(=O)c2c1C | 552 | 0.26 | -4 | i | i | -7
CCCCC[C@@H]1C=C(C(=O)O)[C@H](c2ccc(CC)cc2)N1S(=O)(=O)c1ccc(C)cc1 | 354* | . | . | . | . | .
Cc1cccc(N2C(=O)C(Oc3ccc(Cl)cc3Cl)C2C=O)c1C (configuration not stated) | 54 | -3* | . | . | . | .
C=CCc1cccc(CNc2cnc3ccccc3c2)c1O | 112 | . | -8 | i | i | -77*
O=C(COc1cccc2ccccc12)N/N=C/c1ccccc1OCc1ccc(C(=O)O)cc1 | -8 | -0.084 | -14 | 11* | i | 32
O=C(O)c1cc(-c2cccc([N+](=O)[O-])c2)n[nH]1 | -6 | 1.1 | 49* | i | i | 19
c1ccc(CNc2ncnc3sccc23)cc1 | -11 | . | -15 | i | i | 12
Cc1onc(-c2c(Cl)cccc2Cl)c1C(=O)NNc1ccccc1 | 318* | -0.3 | -4 | i | i | 13
COc1ccccc1N(C)S(=O)(=O)c1ccc(C)c(C(=O)Nc2nccs2)c1 | 13 | . | -12 | i | i | 11
CCOC(=O)c1cc2c(=O)n3ccccc3nc2n(Cc2ccco2)c1=NC(=O)c1cccnc1 | 89 | . | -23 | 7* | i | 16
O=C1CCN(S(=O)(=O)c2ccc(Cl)cc2)N1 | -17 | 0.98 | -12 | i | i | -5
Cc1cc(/C=C2\SC(=S)N(C)C2=O)c(C)n1-c1ccc(O)cc1 | 32 | 0.028 | -13 | 6* | i | 15
CCOC(=O)c1cc(=O)n2nc(-c3ccc(C)cc3)nc2s1 | 12 | 0.29 | -9 | 7* | i | 19
